High-throughput results from PubChem.
STAT3 act – STAT3 signaling activation; AID 871; activation (% of control), % at 5.6 µM; 0.91% of 190,000 active; U3A cells, IL-6 STAT3-luciferase reporter, luminescence; 100% = signal with IL-6 EC80 alone;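 active = activation above the screen-wide mean of compound activation plus 3 SD, cut at about 130% in these data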;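 note: 0% = background luminescence of wells with medium and substrate only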
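Detection: reporter luminescence signal / Assay system: STAT1-lacking human U3A cells, STAT3 luciferase reporter / Incubation: compound pre-incubation 1 h before IL-6, then 6 h stimulation at 37 °C / Control set: IL-6-only high control / Read-out: % activation relative to IL-6 control / Probe or stimulus: Interleukin-6, 33 ng/mL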
STAT1 blocker – STAT1 signaling inhibition | 0.35% of 200,000 active | inhibition, % at 5.5 µM | AID 920 | NIH 3T3 STAT1-luciferase reporter, IFN-gamma, luminescence;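 active = inhibition above a set limit, the mean inhibition across all tested compounds plus 3 SD, cut at about 34% in these data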;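 note: 0% = IFN-gamma with DMSO and 100% = IFN-gamma with 300 µM nifuroxazide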
STAT1 activator – STAT1 signaling activation; NIH 3T3 STAT1-luciferase reporter, IFN-gamma, luminescence; 100% = IFN-gamma alone, no compound; activation (% of control), % at 5.5 µM; 2.6% of 200,000 active; AID 932;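 active = activation above the screen-wide mean activation plus 3 SD, cut at about 130% in these data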;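 note: raw ratio to IFN-gamma control signal so 100% means no change and 0% no light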
Cl transport mod – modulates chloride dependent transport by human KCC2; KCC2 cells, thallium flux FluoZin-2 fluorescence; 2.2% of 190,000 active; B-score of Tl+ flux slope (higher = more flux/activation; lower = inhibition) at 10 µM;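 active = thallium flux slope and its plate-corrected score both differing from the plate sample mean at a set confidence after two filtering rounds, in either direction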;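 note: slope of fluorescence scaled to starting intensity during 10 to 20 s after thallium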
HSV replic up – HSV replication enhancement | AID 1956 | maximum fold increase | HSV replication augmentation in cells, fold increase | 0.005% of 220,000 active; in the data active = maximum fold increase above about 1.5; tested in PC3 cells
STAT3 inh – reduces IL-6 driven STAT3 reporter signal. U3A cells, IL-6 STAT3-luciferase reporter, luminescence; host cell line lacks STAT1. inhibition, % at 5.5 µM. 0.89% of 190,000 active. AID 862;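 active = inhibition above the mean inhibition across all screened compounds plus 3 SD, cut at about 44% in these data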;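 note: 0% = DMSO only wells and 100% = 100 µM nifuroxazide control wells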
* = called active by the depositor; i = inactive; / = no result shown. The list is not random: actives were taken first. Their share in the collection is about 5.5%.

SMILES	STAT3 act	STAT1 blocker	STAT1 activator	Cl transport mod	HSV replic up	STAT3 inh
CCC(=O)c1cc(-c2nc3ccccc3n2C)n(C)c1	83	6	95	0.19	i	22
CCCN1C=CC(=C2C(=O)c3ccccc3C2=O)C=C1	9	92*	15	0.05	i	113*
O=C(NCc1ccc(F)cc1)c1cnn2ccccc12	103	-35	132*	0.27	i	1
Oc1[nH]c2ccccc2c1N=Nc1ccc(F)cc1	119	-50	144*	i	i	-27
Cc1cccc(Nc2ncnc3ccccc23)c1	84	-9	108	/	i	22
COc1cc(NC(=O)c2ccco2)ccc1NC(=O)c1ccccc1Cl	87	-13	110	1.1	i	18
CCC(=O)NC(=S)Nc1ccc(NC(=S)NC(=O)c2ccc(C)cc2)cc1	95	6	93	0.15	i	9
Cc1cc(C(=O)N2CCc3ccccc32)c2cc(F)ccc2n1	115	-5	104	-1.2	i	-14
CCO[C@@H]1OC(C(N)=O)=C[C@H](c2coc3ccccc3c2=O)[C@H]1CCCO	/	/	/	-0.38	i	/
CCC(=O)N1CCN(c2ccc(NC(=O)c3ccc([N+](=O)[O-])o3)cc2)CC1	85	-35	129*	0.38	i	23
Oc1ccccc1Nc1ncnc2c1oc1ccccc12	158*	-11	110	/	i	-66
COc1ccc(OC)c(C2(O)CSC(=Nc3cccnc3)N2Cc2ccco2)c1 (stereo unspecified)	86	17	85	-0.11	i	24
Nc1nc(SCC(=O)N2CCCc3ccccc32)n(-c2ccccc2)n1	99	0	100	0.024	i	7
CS(=O)(=O)N(CC(=O)Nc1ccc(S(=O)(=O)N2CCCC2)cc1)c1ccccc1	104	-1	99	-0.22	i	-3
Cc1ccccc1C(=O)Nc1nnc(-c2ccco2)s1	42	44*	59	-0.073	i	69*
O=C(CN1CC(=O)Nc2ccccc21)Nc1ccc(F)c(F)c1	107	-13	112	0.2	i	-8
Nc1cccc(-c2nc3ccccc3s2)c1	104	-52	147*	-1.4	i	-1
CN(Cc1ccccc1)C(=S)Nc1cccnc1	102	-9	108	0.3	i	2
Nc1nnc(-c2ccc(Cl)cc2Cl)s1	100	-53	147*	-0.7	i	5
CS(=O)(=O)c1ccccc1-c1nc(-c2ccc([N+](=O)[O-])cc2)no1	100	-4	102	-1.1	i	1
CCN(CC)C(=O)c1sc(NC(=O)c2ccoc2C)c(C(=O)OC)c1C	97	-11	108	8.4*	i	8
CCOC(=O)C1=C(C)Nc2ccccc2N=C1NC(=O)C(CC)c1ccccc1 (stereo unspecified)	103	3	97	-0.11	i	-5
CSc1ccccc1-c1nnc(-c2ccc(C)cc2)o1	132	-51	146*	/	i	-33
O=C(CCl)NC(=O)NC12CC3CC(CC(C3)C1)C2	103	-8	107	0.97	i	-1
Cc1cccc(N2C(=O)C(O)=C(C(=O)c3cccs3)C2c2ccc(Cl)cc2)n1 (stereo unspecified)	/	/	/	1.2	i	/
SMILES	STAT3 act	STAT1 blocker	STAT1 activator	Cl transport mod	HSV replic up	STAT3 inh
COc1ccc(-c2cc(C(=O)NC(C)C)no2)cc1	92	-43	144*	/	i	10
N#C/C(=N\Nc1cccc(C(F)(F)F)c1)C(=O)c1csc(-c2cccnc2)n1	/	/	/	-6.1*	i	/
C=CCNC(=O)c1ccc(-c2nc(-c3ccccc3)cs2)cc1	99	-51	146*	/	i	12
O=C(N/N=C/c1ccc([N+](=O)[O-])cc1)c1[nH]ncc1Br	90	-36	131*	-0.0075	i	16
Cc1ccc(C(Sc2ccccc2)C(Cn2cncn2)C(=O)c2ccccc2)cc1 (stereo unspecified)	102	0	100	-0.091	i	5
CCCCCOC(=O)NCC(O)c1ccccc1 (stereo unspecified)	103	-49	144*	-2.6	i	2
CCOC(=O)Cc1csc(NC(=O)c2ccc(OC)c(OC)c2)n1	93	0	100	-0.0054	i	11
Cc1occc1C(=O)NN=C1C2CC3CC(C2)CC1C3	118	-61	150*	-1.4	i	-18
CSc1ccccc1C(=O)NCCSc1ccccc1	100	0	100	-2.1	i	0
Cc1[nH]c2ccccc2c1SCC(=O)N1CCCCC1	94	4	97	-0.058	i	12
O=C(NCc1ccco1)c1cc(-c2ccccc2)on1	103	-34	131*	/	i	-1
CC(C)NC(=S)N/N=C1\CCCCc2ccccc21	95	0	100	2.7	i	5
O=C(Cc1ccccc1)Nc1nc(=O)c2ccccc2s1	84	2	98	4.1*	i	23
O=C(Nc1ccc(N2CCOCC2)cc1)c1cnsn1	31	44*	60	0.46	/	87*
O=C(CN1C(=O)NC2(CCCCC2)C1=O)N1CCN(S(=O)(=O)c2ccccc2)CC1	107	-4	102	1.5	i	-1
Cc1ccc(SCC(=O)Nc2ccc(N3CCOCC3)cc2)c(C)c1	106	2	96	0.07	i	0
COC(=O)CCC(=O)Nc1ccc(N=Nc2ccccc2)cc1	95	-37	133*	-0.17	i	17
Cc1ccc(NC(=O)c2ccc(OC(=S)N3CCOCC3)cc2)cc1	102	-34	131*	0.44	i	4
CCc1nnc(NC(=O)Nc2ccccc2OC)s1	94	-22	120	-0.19	i	12
O=[N+]([O-])c1nn(-c2ccc3c(c2)OCCO3)n(O)c1=Nc1ccccc1	25	46*	59	0.091	i	90*
COc1ccc(NC(=S)N/N=C/c2cccn2Cc2ccc(F)cc2Cl)cc1	102	11	89	3.8*	i	2
CC(=O)Nc1cccc(-c2nc3ccccc3s2)c1	102	-53	148*	/	i	3
Cc1csc2nc(CSc3nc4ccccc4o3)c(Br)n12	84	-49	146*	-2.3	i	21
CS(=O)(=O)N1CCN(c2ccccc2NC(=S)NC(=O)c2cccs2)CC1	96	-10	107	0.98	i	7
COc1ccc(-c2cc(C(=O)NNC(=S)NC(=O)c3c(-c4ccccc4)noc3C)[nH]n2)cc1	106	-13	112	-0.45	i	3
O=C(NC(=S)Nn1cnnc1)c1cccc(Br)c1	95	9	92	0.073	i	6
